Sampled rows, rich in hits. Any-hit rate of the full collection: about 1.8%.
CHRM5 antagonist: CHRM5 antagonism in calcium assay | CHO-hM5 cells, Fluo-8 calcium fluorescence, ACh EC80 | inhibition, % at 3 µM | actives 0.59% (n = 360,000) | AID 624040;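 active means inhibition above a per-plate cutoff, the mean of that plate's test compounds plus 3 SD, cut at about 27% in these data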;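 further: 0% = acetylcholine EC80 with DMSO and 100% = DMSO without agonist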
Target sequence (P08912 whole entry, looked up): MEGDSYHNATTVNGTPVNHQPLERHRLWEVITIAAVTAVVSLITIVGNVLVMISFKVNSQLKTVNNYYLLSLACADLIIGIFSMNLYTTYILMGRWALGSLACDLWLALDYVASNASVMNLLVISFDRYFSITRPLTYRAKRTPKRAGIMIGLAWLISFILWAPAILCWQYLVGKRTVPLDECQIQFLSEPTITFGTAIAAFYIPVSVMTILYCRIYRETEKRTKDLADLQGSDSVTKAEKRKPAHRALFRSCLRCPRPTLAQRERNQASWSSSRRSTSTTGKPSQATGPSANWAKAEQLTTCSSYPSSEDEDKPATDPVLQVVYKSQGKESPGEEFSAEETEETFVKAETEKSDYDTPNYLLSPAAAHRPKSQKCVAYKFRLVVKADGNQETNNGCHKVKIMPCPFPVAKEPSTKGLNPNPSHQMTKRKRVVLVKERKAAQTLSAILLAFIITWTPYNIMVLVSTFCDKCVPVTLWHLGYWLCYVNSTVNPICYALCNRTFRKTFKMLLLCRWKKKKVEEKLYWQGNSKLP
M4 ag: CHRM4 agonism in calcium assay; P08173; CHO-K1 hM4/Gqi5, Fluo-8 calcium fluorescence; vehicle 0%, full acetylcholine response 100%; activation, % at 3 µM; actives 0.14% (n = 360,000);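 active means activation above the run mean over all test wells plus 3 SD, cut at about 32% in these data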;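 further: peak over basal fluorescence ratio per well then scaled between controls; 0% = DMSO wells and 100% = acetylcholine at EC100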
M4 PAM: potentiates acetylcholine response at human M4 receptor; AID 624126; CHO-K1 hM4/Gqi5, Fluo-8 calcium fluorescence, ACh EC20; 0% = ACh EC20, 100% = maximal ACh; activation, % at 3 µM; actives 0.4% (n = 360,000);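 active means activation above its plate's cutoff, the mean activation of sample wells plus 3 SD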
CHRM5 agonist: agonists of human muscarinic M5 receptor (CHRM5) | CHO-K1 hM5 cells, Fluo-8 calcium fluorescence; 0% DMSO wells, 100% maximal acetylcholine response | AID 624037 | activation, % at 3 µM | actives 0.19% (n = 360,000);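 active means activation above the run's mean over test compounds plus 3 SD, cut at about 23% in these data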;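 further: signal is peak over basal fluorescence ratio across the kinetic read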
M4 antag: CHRM4 antagonism in calcium assay. inhibition, % at 3 µM. CHO-hM4 cells, ACh EC80, Fluo-8 calcium fluorescence. actives 0.73% (n = 360,000);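 active means inhibition above its plate's cutoff, the mean inhibition of sample wells plus 3 SD, cut at about 27% in these data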;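 further: 0% = acetylcholine EC80 with DMSO and 100% = DMSO without agonist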
M5 PAM: CHRM5 positive allosteric modulation. P08912. CHO-K1 hM5, Fluo-8 calcium, ACh EC20 PAM; 0% = ACh EC20, 100% = ACh EC100. activation, % at 3 µM. actives 0.3% (n = 360,000). AID 624038;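 active means activation above the run cutoff, the mean activation of all test compounds plus 3 SD, cut at about 18% in these data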
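Test system: CHO-K1 hM5 cells / Doses: single-point, 3 µM nominal / Times: Post-acetylcholine fluorescence recording 140 s / Technique: Fluo-8 calcium fluorescence / Measure: Max/basal fluorescence ratio as % of EC20–EC100 ACh window / Benchmarks: low control EC20 acetylcholine (0%), high control EC100 acetylcholine (100%) / Replicates: one well per compound, no replicates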
Numbers without * were called inactive.

CCCCNC(=O)C1(C)CCCCN1C(=O)c1oc2ccccc2c1C (configuration not stated) was read as CHRM5 antagonist 2.9, M4 ag -0.5, M4 PAM 3.6, CHRM5 agonist -0.3, M4 antag -1.9 and M5 PAM 1.8.
`O=C(Nc1ccc(Cl)cc1)Nc1cc([N+](=O)[O-])ccc1F` gave CHRM5 antagonist 3.4, M4 ag 4.3, M4 PAM -5.7, CHRM5 agonist 0.6, M4 antag 7.9 and M5 PAM -1.1.
Screening Cc1cc(C)n(C(=O)c2c([N+](=O)[O-])c(C)nn2C)n1 returned CHRM5 antagonist 11.8, M4 ag -0.6, M4 PAM -8.4, CHRM5 agonist -0.5, M4 antag 8.8 and M5 PAM -3.0.
O=C(COC(=O)/C=C/c1ccc(S(=O)(=O)N2CCOCC2)cc1)NCc1ccc(Cl)cc1 was read as CHRM5 antagonist -15.8, M4 ag 2.2, M4 PAM 16.8, CHRM5 agonist 9.2, M4 antag -16.1 and M5 PAM 19.4*.
Screening O=C(NCc1ccccc1)c1ccc(C2SCC(=O)N2Cc2ccccc2)cc1 (configuration not stated) returned CHRM5 antagonist 0.7, M4 ag 7.0, M4 PAM -19.1, CHRM5 agonist -5.2, M4 antag 33.6* and M5 PAM -23.3.
Screening COc1cccc(N2CCN(C(=S)Nc3cc(C)cc(C)c3)CC2)c1 returned CHRM5 antagonist -7.5, M4 ag 1.6, M4 PAM 15.5, CHRM5 agonist 0.8, M4 antag -6.9 and M5 PAM 3.1.
For CCN(CC)c1ccc2cc(C(=O)c3cccs3)c(=O)oc2c1 the results were CHRM5 antagonist 38.8*, M4 ag 64.8*, M4 PAM -19.1, CHRM5 agonist 51.9*, M4 antag 33.3* and M5 PAM -24.4.
Screening CC1CCN(S(=O)(=O)c2ccc(NC(=O)c3ccccc3F)cc2)CC1 returned CHRM5 antagonist 10.6, M4 ag 5.5, M4 PAM -7.6, CHRM5 agonist 1.3, M4 antag -0.8 and M5 PAM -1.1.
Screening COc1ccc(CNCc2cn(-c3cccc(F)c3)nc2-c2ccc(C)o2)cc1 returned CHRM5 antagonist -3.5, M4 ag 4.0, M4 PAM 7.4, CHRM5 agonist 5.6, M4 antag 34.1* and M5 PAM -1.1.
For O=C1NC[C@@H](CCCCN2CCN(Cc3ccccc3)C(=O)C2=O)N(CCC2CCCCC2)C1=O the results were CHRM5 antagonist 2.8, M4 ag 0.2, M4 PAM -8.3, CHRM5 agonist -4.6, M4 antag 0.3 and M5 PAM -4.4.
CCCC(=O)Nc1cc(Cl)ccc1C was read as CHRM5 antagonist -4.2, M4 ag 0.2, M4 PAM 3.0, CHRM5 agonist 0.2, M4 antag -9.4 and M5 PAM 5.5.
Screening CN(C(=O)CN1C(=O)S/C(=C\c2ccc(Cl)cc2)C1=O)C1CCS(=O)(=O)C1 (configuration not stated) returned CHRM5 antagonist -7.5, M4 ag 2.5, M4 PAM 16.6*, CHRM5 agonist -2.9, M4 antag -20.6 and M5 PAM 1.2.
For O=C(NC1CCCCC1)C(c1ccc(-c2ccccc2)cc1)n1c(=O)c(-c2ccco2)nc2ccccc21 (configuration not stated) the results were CHRM5 antagonist -3.5, M4 ag 2.4, M4 PAM 15.4, CHRM5 agonist 1.8, M4 antag -3.9 and M5 PAM -0.1.
Cc1[nH]c2ccccc2c1C(=O)C(=O)NCc1nnnn1-c1ccc(F)cc1 was read as CHRM5 antagonist 6.2, M4 ag 3.3, M4 PAM 0.7, CHRM5 agonist -0.6, M4 antag 4.0 and M5 PAM -2.2.
`COC(=O)/C=C1\OCc2cccc(C)c21` gave CHRM5 antagonist -3.0, M4 ag 1.4, M4 PAM 3.7, CHRM5 agonist -0.7, M4 antag 5.3 and M5 PAM 1.6.
`O=C(O)CC(SCC(=O)Nc1ccc(S(=O)(=O)N2CCCC2)cc1)C(=O)O` (configuration not stated) gave CHRM5 antagonist -2.7, M4 ag -0.7, M4 PAM 7.1, CHRM5 agonist -5.7, M4 antag -18.5 and M5 PAM -4.7.
Screening O=C(NCCN1CCOCC1)c1ccc(Cl)c(S(=O)(=O)NCc2ccccc2)c1 returned CHRM5 antagonist 9.0, M4 ag 1.4, M4 PAM 22.0*, CHRM5 agonist 0.8, M4 antag -12.2 and M5 PAM 11.2.
For O=C(O)c1ccc(N/N=C/c2cccc(F)c2)cc1 the results were CHRM5 antagonist 4.7, M4 ag 5.1, M4 PAM 2.8, CHRM5 agonist 2.3, M4 antag -3.0 and M5 PAM -4.8.
Screening COc1ccccc1C(=O)COC(=O)c1cccs1 returned CHRM5 antagonist 11.8, M4 ag 2.4, M4 PAM 4.5, CHRM5 agonist -0.8, M4 antag -4.2 and M5 PAM 1.2.
c1ccc(CCNc2ncnc3scc(C4COc5ccccc5O4)c23)cc1 (configuration not stated) was read as CHRM5 antagonist 15.4, M4 ag -0.7, M4 PAM -18.8, CHRM5 agonist -3.6, M4 antag 38.0* and M5 PAM -9.7.
Screening C#C[C@]1(OC(C)=O)CCC2C3CCC4=CC(=O)CC[C@@H]4C3CC[C@@]21C (some centres not stated) returned CHRM5 antagonist 2.9, M4 ag 12.9, M4 PAM -6.8, CHRM5 agonist 26.6*, M4 antag -9.3 and M5 PAM -16.9.
CC(=O)Nc1cc(S(=O)(=O)C(F)(F)F)ccc1Cl was read as CHRM5 antagonist -9.8, M4 ag 0.2, M4 PAM 1.0, CHRM5 agonist -1.5, M4 antag -2.2 and M5 PAM 18.6*.

Screens: PubChem BioAssay, The Scripps Research Institute Molecular Screening Center
